Only some compounds are listed: those with a hit (about 2.9% of all), similar ones and a draw of the others.
PolyA inhibitor: polyadenylation inhibitors in yeast reporter cells, primary screen, luminescence, S. cerevisiae | S. cerevisiae SKY197-pL101 polyadenylation reporter, beta-gal luminescence; efflux-impaired pdr1/pdr3 knockout yeast; score 100 = 6 SD above DMSO | activity score, % at 12 µM | 300,000 compounds, 0.02% hits | AID 1875, 2009;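 active = lowest replicate activity score at least 50, where 100 means six control SD above control mean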;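 also: yeast exposed to compound for 9 h at 30 °C; higher score means more reporter readthrough which indicates perturbed polyadenylation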
VIM-2 inhibitor: VIM-2 metallo-beta-lactamase inhibitors, primary screen, biochemical, epi-absorbance readout, Pseudomonas aeruginosa enzyme. purified VIM-2, nitrocefin hydrolysis, epi-absorbance fluorescence. inhibition, % at 5.6 µM. 290,000 compounds, 0.89% hits. AID 1527, 2009;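 active = inhibition above the mean of all tested compounds plus 3 SD, cutoff set per screening run, cut at about 7.5% in these data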;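 also: red hydrolysis product quenches plate fluorescence so inhibitors raise well fluorescence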
SUMO Mot1 rescue: yeast Mot1-301 growth rescue at high temperature, primary screen, SUMOylation pathway inhibitor project, S. cerevisiae, ATP luminescence, 38.5C; S. cerevisiae Mot1-301 growth rescue; percent above DMSO median, 100 means doubled; growth rescue, % at 18.8 µM; 320,000 compounds, 1% hits; AID 2716, 2010;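 active = every valid replicate shows activation above 250% relative to neutral control wells; inactive = the rest, any valid replicate at or below 250%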
IMP-1 inh: IMP-1 metallo-beta-lactamase inhibitors, primary screen, biochemical, epi-absorbance readout, Pseudomonas aeruginosa enzyme; purified IMP-1, nitrocefin hydrolysis, epi-absorbance fluorescence; inhibition, % at 5.6 µM; 290,000 compounds, 0.45% hits; AID 1556, 2009;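 active = inhibition above the mean plus 3 SD of all compounds in the same screening run, cut at about 4.5% in these data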
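System: Purified IMP-1 | Read-out basis: Percent enzyme inhibition | Controls: IMP-1 with DMSO as 0%, enzyme-free DMSO as 100% | Replicates: One well per compound | Doses: 5.6 µM nominal single concentration | Detection: Epi-absorbance fluorescence, 480 nm excitation, 530 nm emission | Incubation: 25 °C, 15 min preincubation, 25 min reaction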
NALP1 yeast inh: NALP1 inflammasome inhibitors in reconstituted yeast, colorimetric, S. cerevisiae, triplicate retest | S. cerevisiae NALP1/ASC/caspase-1 growth, X-gal OD620, 72 h | 280,000 compounds, 0.61% hits | inhibition, % at 10 µM; in the data active = inhibition mostly above about 24%, no sharp cut-off; inactive = mostly below about 32%
NALP3 yeast inh: NALP3 inflammasome inhibitors in reconstituted yeast, primary screen, luminescence, uHTS; Yeast reconstituted NLRP3/ASC/caspase-1, beta-gal luminescence, 24 h; inhibition, % at 10 µM; 330,000 compounds, 0.39% hits;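 active = inhibition of 50% or more; inactive = inhibition below 50%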
NALP3 yeast conf: NALP3 inhibitors retested in yeast, confirmation, luminescence, single concentration | shares compounds with NALP3 yeast inh | yeast expressing human NALP3 | inhibition, % at 10 µM | 1,300 compounds, 81% hits | AID 435006, 2010; in the data active = inhibition above about 48%
Casp1 ASC ctr: CASP1-PYCARD signaling inhibition in yeast, confirmatory test, counterassay for NLRP3 inhibitor program, one-dose | 1,000 compounds, 66% hits | inhibition, % at 10 µM | shares compounds with NALP3 yeast inh | yeast expressing Caspase-1-ASC, luminescence counter screen
NALP3 yeast rt: NALP3 inhibitors in yeast, repeat test, confirmation, luminescence, single concentration, retest. shares compounds with NALP3 yeast inh. yeast expressing human NALP3, luminescence read-out. inhibition, % at 10 µM. 1,000 compounds, 53% hits. AID 488794, 2010
Hits are given with their value; i = inactive; nt = no result shown. Rule as the data show it, unless noted: active = inhibition above about 50%; inactive = the rest.

SMILES	PolyA inhibitor	VIM-2 inhibitor	SUMO Mot1 rescue	IMP-1 inh	NALP1 yeast inh	NALP3 yeast inh	NALP3 yeast conf	Casp1 ASC ctr	NALP3 yeast rt
C[C@]12CC[C@H](O)CC1=CC[C@@H]1[C@@H]2CC[C@@]2(C)[C@H]1CC[C@]2(C)O	i	nt	i	nt	nt	59	67	59	i
CN1CCC2(CC1)CC(NC=O)c1ccccc1O2 (stereo not drawn)	i	i	i	i	i	i	nt	nt	nt
COc1ccc(C2CN(C)CC2C(=O)c2ccc(C)cc2)cc1Cl (stereo not drawn)	i	i	i	i	i	i	nt	nt	nt
CC(C)(C)c1cc(C=C(C#N)C#N)cc(C(C)(C)C)c1O	nt	nt	i	nt	nt	76	91	98	96
Nc1cc(Cl)cc(Cl)c1	nt	nt	i	nt	nt	i	nt	nt	nt
C[C@H](O)[C@H]1CC[C@H]2[C@@H]3CCC4=CC(=O)CC[C@]4(C)[C@H]3CC[C@]12C	i	i	i	i	i	52	73	i	i
O=c1cccc2n1C[C@@H]1C[C@@H]2CN(CC(O)c2ccc([N+](=O)[O-])cc2)C1 (stereo partly drawn)	i	i	i	i	i	i	nt	nt	nt
O=[N+]([O-])c1cc(F)c(N2CCCC2)cc1Br	i	i	i	i	i	67	82	80	64
CC(C)c1ccc(C2NCc3ccccc3-n3cccc32)cc1 (stereo not drawn)	i	i	i	i	38	64	i	60	58
C[C@]12CCC(=O)C=C1CC[C@@H]1[C@@H]2CC[C@@]2(C)[C@H]1CC[C@]2(C)O	nt	i	nt	i	i	nt	nt	nt	nt
CN(C)CCCNCC(=O)Nc1ccc(Cl)cc1C(=O)c1ccccc1	i	i	i	i	i	i	nt	nt	nt
CCN(CC)P(=S)(c1c(C)nc2ccccn12)c1c(C)nc2ccccn12	i	i	i	i	i	i	nt	nt	nt
O=[N+]([O-])c1ccc(N2CCCCCC2)c2ncccc12	i	i	i	i	i	54	56	53	52
CC1CCN(c2cc(Br)c([N+](=O)[O-])cc2F)CC1	i	i	i	i	nt	68	73	77	58
CC12CCC(=O)C=C1CCC1C2CCC2(C)C(O)CCC12 (stereo not drawn)	nt	i	i	i	i	i	nt	nt	nt
CCC(=O)N1CC(=O)Nc2ccc(F)cc2C1c1ccccc1 (stereo not drawn)	i	i	i	i	i	i	nt	nt	nt
BrCC1C[n+]2c(SCc3ccccc3)nc3sc4c(c3c2O1)CCCC4 (stereo not drawn)	i	i	i	i	i	i	nt	nt	nt
COc1ccc(-n2c(O)c(C=NCCN3CCN(C(C)=O)CC3)c(=O)[nH]c2=S)cc1	i	i	i	i	i	53	67	i	i
COCCN(C(=O)COC(=O)Cc1ccccc1)c1c(N)n(Cc2ccccc2)c(=O)[nH]c1=O	i	nt	i	nt	nt	i	nt	nt	nt
CC(C)[C@H]1CC2C3CC=C4C[C@@H](O)CC[C@]4(C)C3CC[C@]2(C)[C@H]1O (stereo partly drawn)	nt	nt	i	nt	nt	53	56	nt	nt
C[C@]12C[C@H](O)[C@@H](O)CC1=CCC1C2CC[C@@]2(C)C1CC[C@@H]2O (stereo partly drawn)	nt	nt	i	nt	nt	55	66	nt	nt
CCCCc1ccc(NC2=NCCCS2)cc1	i	i	i	i	i	i	nt	nt	nt
COc1ccc(C(=O)OC2CC[C@@]3(C)C4CCC5[C@]6(O)CC(O)[C@@]7(O)C(CN8CC(C)CCC8[C@@]7(C)O)[C@]6(O)C[C@@]53O[C@]24O)cc1OC (stereo partly drawn)	i	i	i	i	i	i	nt	nt	nt
Nc1c2c(nc3sc4c(c13)CCCCC4)CCCC2	i	i	i	i	67	63	79	i	i
